According to ChEMBL document CHEMBL1125307, “Novel 1,2,4-oxadiazoles and 1,2,4-thiadiazoles as dual 5-lipoxygenase and cyclooxygenase inhibitors” (J Med Chem, 1992):
The source made the active and inactive calls. The calls are words filed in the database; no cut-off is given here.

What was measured:
Rattus norvegicus [1] = species: Rattus norvegicus; experiment: Ratio of IC50 against 5-LO and COX
Procedure, shortened: (§1)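 In ionophore-stimulated RBL-1 cells (2×10^6/mL, PBS with 1.0 mM Ca, 10 min compound preincubation at room temperature, 5 μM A23187 for 7 min at 37 °C), supernatant LTB₄ (5-LO) and PGF₂α (CO) were each quantified by RIA over 0.10–10.0 μM. IC50s came from linear regression, and the ratio is the 5-LO IC50 over the CO IC50.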

Rattus norvegicus [2] = experiment: Compound was evaluated for the antiinflammatory activity by taking the percentage inhibition of edema in the carrageenan foot-pad edema test at the dose of 30 mg/kg; N=Inactive, <25% inhibition; type: functional, organism-based; set-up: dose 30 mg/kg
Procedure, shortened: (§2)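 Male Wistar rats dosed orally (0.5% HPMC/0.2% Tween 80 or Labrafils, 10 mL/kg) 1 h before subplantar injection of 0.10 mL 1% carrageenan into right hind paw under light anesthesia. Paw volume by mercury plethysmography at challenge and 5 h later; percent inhibition ± SEM versus vehicle group. Doses 10.0 and 30.0 mg/kg po, 7-14 rats per dose.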

Cyclooxygenase = biological target: T1, Cyclooxygenase (Rattus norvegicus, UniProt P35355+Q63921); experiment: Evaluated in vitro for its inhibitory activity against Prostaglandin G/H synthase; type: protein assay
T1 sequence (P35355 whole entry): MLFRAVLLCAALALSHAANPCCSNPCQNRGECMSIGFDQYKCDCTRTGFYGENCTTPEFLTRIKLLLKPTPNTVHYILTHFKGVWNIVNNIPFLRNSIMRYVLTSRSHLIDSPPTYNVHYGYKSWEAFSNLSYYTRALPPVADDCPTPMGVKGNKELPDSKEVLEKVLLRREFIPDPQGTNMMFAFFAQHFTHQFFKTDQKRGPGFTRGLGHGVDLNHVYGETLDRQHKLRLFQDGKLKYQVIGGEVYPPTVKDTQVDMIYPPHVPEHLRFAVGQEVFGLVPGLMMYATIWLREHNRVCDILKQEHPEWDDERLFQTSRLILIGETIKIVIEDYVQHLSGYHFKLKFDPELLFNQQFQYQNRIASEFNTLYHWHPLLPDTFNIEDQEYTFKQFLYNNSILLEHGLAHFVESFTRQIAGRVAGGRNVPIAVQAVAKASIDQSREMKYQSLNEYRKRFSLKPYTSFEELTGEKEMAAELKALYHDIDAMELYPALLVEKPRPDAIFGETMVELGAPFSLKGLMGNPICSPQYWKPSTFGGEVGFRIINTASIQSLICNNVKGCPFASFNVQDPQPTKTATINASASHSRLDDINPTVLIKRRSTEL
T1 sequence (Q63921 whole entry): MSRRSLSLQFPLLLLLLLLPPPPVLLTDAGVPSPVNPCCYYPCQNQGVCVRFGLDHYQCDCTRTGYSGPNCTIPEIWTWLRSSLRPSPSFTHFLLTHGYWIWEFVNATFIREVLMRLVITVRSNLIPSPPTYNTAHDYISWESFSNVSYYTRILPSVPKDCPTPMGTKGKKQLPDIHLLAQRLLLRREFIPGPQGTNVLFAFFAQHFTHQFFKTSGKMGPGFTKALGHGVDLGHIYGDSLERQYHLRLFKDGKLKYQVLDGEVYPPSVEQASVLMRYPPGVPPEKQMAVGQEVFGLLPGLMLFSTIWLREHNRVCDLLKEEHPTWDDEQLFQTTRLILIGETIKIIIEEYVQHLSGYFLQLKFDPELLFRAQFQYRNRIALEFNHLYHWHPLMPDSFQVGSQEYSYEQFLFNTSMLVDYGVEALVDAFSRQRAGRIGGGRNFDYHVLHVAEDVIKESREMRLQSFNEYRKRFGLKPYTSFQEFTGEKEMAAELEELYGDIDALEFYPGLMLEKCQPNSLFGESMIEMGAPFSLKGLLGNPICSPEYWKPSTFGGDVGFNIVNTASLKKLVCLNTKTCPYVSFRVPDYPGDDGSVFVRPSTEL

[3] = biological target: T2, Polyunsaturated fatty acid 5-lipoxygenase (Rattus norvegicus, UniProt P12527); experiment: Inhibitory activity against 5-Lipoxygenase
T2 sequence (P12527 whole entry): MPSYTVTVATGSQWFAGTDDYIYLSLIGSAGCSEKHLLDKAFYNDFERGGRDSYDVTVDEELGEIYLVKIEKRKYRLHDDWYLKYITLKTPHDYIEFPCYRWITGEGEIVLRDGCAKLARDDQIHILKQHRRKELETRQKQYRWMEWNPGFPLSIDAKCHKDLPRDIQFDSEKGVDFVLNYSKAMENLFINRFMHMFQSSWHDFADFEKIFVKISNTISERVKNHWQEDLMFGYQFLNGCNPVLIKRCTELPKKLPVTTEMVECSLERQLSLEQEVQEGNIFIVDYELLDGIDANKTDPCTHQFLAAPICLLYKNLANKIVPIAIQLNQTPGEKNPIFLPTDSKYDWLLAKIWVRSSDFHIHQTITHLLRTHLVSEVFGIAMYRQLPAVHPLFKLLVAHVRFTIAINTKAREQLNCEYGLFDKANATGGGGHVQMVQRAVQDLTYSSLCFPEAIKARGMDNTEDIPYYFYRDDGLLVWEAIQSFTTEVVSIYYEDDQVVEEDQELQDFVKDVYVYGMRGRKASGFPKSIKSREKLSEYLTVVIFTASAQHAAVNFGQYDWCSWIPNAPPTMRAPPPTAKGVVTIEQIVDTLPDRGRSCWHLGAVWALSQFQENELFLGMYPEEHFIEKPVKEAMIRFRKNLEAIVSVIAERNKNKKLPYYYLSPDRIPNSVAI
Procedure, shortened: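 Rat basophilic leukemia RBL-1 cells were grown in suspension in MEM with 12% FBS, washed, and resuspended at 2×10^6 cells/mL in PBS pH 7.4 with 1.0 mM calcium. Compound in DMSO was preincubated 10 min at room temperature, then 5 μM A23187 was added for 7 min at 37 °C. LTB₄ in the supernatant was measured by RIA at 0.10–10.0 μM. IC50 was determined by linear regression.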

Rattus norvegicus [4] = experiment: Compound was evaluated for the percent rats with ulcers at the dose of 30 mg/kg (number of animals used per group in the experiment are 10 ); type: functional
Procedure, shortened: (§3)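 Male outbred Wistar rats (100-250 g) fasted 24 h, given compound orally in 0.5% HPMC (2 mL/kg), then denied food and water 6 more h. Killed with CO2; stomachs opened along greater curvature and scored for ulcers. Percent of rats with ulcers per dose; up to 200 mg/kg po, 10 rats per dose.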

Rattus norvegicus [5] = species: Rattus norvegicus; experiment: Ratio of IC50 against 5-LO to that of CO enzyme.; procedure, shortened: as §1
Rattus norvegicus [6] = experiment: Evaluated for the antiinflammatory activity by measuring the dose (po) which inhibited Mycobacterium induced foot-pad edema in rats; type: functional
Rattus norvegicus [7] = experiment: Evaluated for the antiinflammatory activity by measuring the percentage inhibition of edema in the carrageenan foot-pad edema test at the dose of 10 mg/kg; type: functional; procedure, shortened: as §2
[8] = biological target: T2, Polyunsaturated fatty acid 5-lipoxygenase; experiment: Evaluated in vitro for its inhibitory activity against 5-lipoxygenase
Rattus norvegicus [9] = experiment: Evaluated for the antiinflammatory activity by measuring the percentage inhibition of edema in the carrageenan foot-pad edema test at the dose of 30 mg/kg; type: functional; procedure, shortened: as §2
Rattus norvegicus [10] = experiment: Compound was evaluated for the antiinflammatory activity by taking the percentage inhibition of edema in the carrageenan foot-pad edema test at the dose of 30 mg/kg; type: functional; procedure, shortened: as §2
Rattus norvegicus [11] = experiment: Compound was evaluated for the antiinflammatory activity by taking the percentage inhibition of edema in the carrageenan foot-pad edema test at the dose of 10 mg/kg; type: functional; procedure, shortened: as §2
Rattus norvegicus [12] = experiment: Evaluated for the percent rats with ulcers at the dose of 200 mg/kg (number of animals used per group in the experiment are 10 ); type: functional; procedure, shortened: as §3
Rattus norvegicus [13] = experiment: Compound was evaluated for th antiinflammatory activity administering through oral route by taking the inhibitory dose of induced edema in the mycobacterium foot-pad edema test; type: functional
Rattus norvegicus [14] = experiment: Compound was evaluated for the percent rats with ulcers at the dose of 36 mg/kg (number of animals used per group in the experiment are 10 ); type: functional; procedure, shortened: as §3

SMILES | Ratio (Rattus norvegicus [1]) | inhibition (Rattus norvegicus [2]) | IC50 (Cyclooxygenase) [nM] | IC50 [3] [nM] | Activity (Rattus norvegicus [4]) [%] | Ratio (Rattus norvegicus [5]) | ID40 (Rattus norvegicus [6]) [mg/kg] | inhibition in vivo at 10 mg/kg (Rattus norvegicus [7]) [%] | IC50 [8] [nM] | inhibition in vivo at 30 mg/kg (Rattus norvegicus [9]) [%] | inhibition in vivo at 30 mg/kg (Rattus norvegicus [10]) [%] | inhibition in vivo at 10 mg/kg (Rattus norvegicus [11]) [%] | Activity (Rattus norvegicus [12]) [%] | ID40 (Rattus norvegicus [13]) [mg/kg] | Activity (Rattus norvegicus [14]) [%]
CC(C)(C)c1cc(-c2nc(CCl)no2)cc(C(C)(C)C)c1O | 7.8 | inactive | 100 | 780 |  |  |  |  |  |  |  |  |  |  | 
CC(C)(C)c1cc(C2CCOC2=O)cc(C(C)(C)C)c1O (configuration not stated) |  |  | 150 |  | 30 | 17 | 3.7 | 16.6 | 2500 | 28.4 |  |  |  |  | 
CC(C)(C)c1cc(-c2nnc(S)s2)cc(C(C)(C)C)c1O.C[N+](C)(C)CC[O-] | 3.5 |  | 800 | 2800 |  |  |  |  |  |  | 47.9 | 49.9 | 0 | 7.7 | 
Cc1ccc(Cl)c(Nc2ccccc2C(=O)[O-])c1Cl.O.[Na+] [MECLOFENAMATE SODIUM] |  |  |  |  |  |  | 0.4 | 34.4 |  | 40.8 |  |  |  |  | 50
